Test [1] in a line: DPPH radical scavenging assay. The settings on record: for EC50: DPPH radical scavenging; for Inhibition% ± SEM: DPPH, measured at 400 μM, 3 repetitions. The procedure, abridged: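 DPPH solution (110 μM) mixed with samples at various concentrations and kept in the dark for 30 min. Absorbance read at 517 nm. Percent inhibition and EC50 calculated from absorbance changes. Each concentration run in triplicate.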

The target of the next test is tyrosinase enzyme (Agaricus bisporus, UniProt C7FF04). Nature of the test: Kinetic study of tyrosinase inhibition. Type of test: biochemical. The settings on record: Lineweaver-Burk plot, L-DOPA substrate; Km increased, Vmax constant.
Sequence of tyrosinase enzyme (C7FF04 2-392): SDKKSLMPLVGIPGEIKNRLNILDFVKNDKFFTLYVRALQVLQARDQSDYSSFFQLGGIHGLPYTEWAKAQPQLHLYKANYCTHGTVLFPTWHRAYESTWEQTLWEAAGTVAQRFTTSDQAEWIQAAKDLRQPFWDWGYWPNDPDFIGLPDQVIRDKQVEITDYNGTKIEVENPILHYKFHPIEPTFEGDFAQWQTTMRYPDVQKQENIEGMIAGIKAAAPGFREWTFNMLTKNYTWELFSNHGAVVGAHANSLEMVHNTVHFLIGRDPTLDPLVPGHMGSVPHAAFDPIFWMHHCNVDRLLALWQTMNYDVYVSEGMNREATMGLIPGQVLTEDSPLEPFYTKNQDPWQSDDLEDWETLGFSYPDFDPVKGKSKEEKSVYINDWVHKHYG

Each structure is given as a SMILES string.

As for `COc1cccc(/C=N/NC(=O)c2cccc(-n3ccc(=O)c(O)c3C)c2)c1O` [Compound 6c, (E)-3-(3-Hydroxy-2-methyl-4-oxopyridin-1(4H)-yl)-N'-(2-hydroxy-3-methoxybenzylidene) benzohydrazide], in test [1], the EC50 was more than 400 µM and the “Inhibition% ± SEM” value worked out at 48.06 ± 2.25%.

`O=c1c(O)c(-c2ccc(O)c(O)c2)oc2cc(O)cc(O)c12` [Quercetin, reference compound] came in with a concentration for a half-maximal effect (EC50) in test [1] of 8.98 ± 0.05 µM.

For `Cc1c(O)c(=O)ccn1-c1cccc(C(=O)NN=Cc2c(Cl)cccc2Cl)c1` [Compound 6h, N'-(2,6-dichlorobenzylidene)-3-(3-hydroxy-2-methyl-4-oxopyridin-1(4H)-yl)benzohydrazide], in test [1], the EC50 was more than 400 µM and the “Inhibition% ± SEM” value was determined as 44.55 ± 0.91%.

Take `Cc1c(O)c(=O)ccn1-c1cccc(C(=O)N/N=C/c2cccc(Cl)c2)c1` [Compound 6g, (E)-N'-(3-chlorobenzylidene)-3-(3-hydroxy-2-methyl-4-oxopyridin-1(4H)-yl) benzohydrazide]: in test [1], the EC50 was more than 400 µM and the “Inhibition% ± SEM” value was 44.20 ± 2.41%.

In the case of `Cc1c(O)c(=O)ccn1-c1cccc(C(=O)N/N=C/Cc2ccccc2)c1` [Compound 6j, (E)-3-(3-Hydroxy-2-methyl-4-oxopyridin-1(4H)-yl)-N'-(2-phenylethylidene)benzohydrazide], the “Inhibition% ± SEM” value in test [1] is listed as 68.59 ± 1.14%.

Consider `Cc1c(O)c(=O)ccn1-c1cccc(C(=O)N/N=C/c2ccccc2Br)c1` [Compound 6e, (E)-N'-(2-bromobenzylidene)-3-(3-hydroxy-2-methyl-4-oxopyridin-1(4H)-yl)benzohydrazide], for which, in test [1], the EC50 is more than 400 µM and the “Inhibition% ± SEM” value is listed as 19.59 ± 1.76%.

`COc1cc(OC)c(/C=N/NC(=O)c2cccc(-n3ccc(=O)c(O)c3C)c2)c(OC)c1` [Compound 6d, (E)-3-(3-Hydroxy-2-methyl-4-oxopyridin-1(4H)-yl)-N'-(2,4,6-trimethoxybenzylidene)benzohydrazide]: in test [1], the concentration for a half-maximal effect (EC50) is more than 400 µM and the “Inhibition% ± SEM” value came to 35.16 ± 1.37%.

Regarding `Cc1c(O)c(=O)ccn1-c1cccc(C(=O)N/N=C/c2ccccc2C(=O)O)c1` [Compound 6f, (E)-2-((2-(3-(3-Hydroxy-2-methyl-4-oxopyridin-1(4H)-yl)benzoyl) hydrazono)methyl) benzoic acid], in test [1], the EC50 is more than 400 µM and the “Inhibition% ± SEM” value is on record as 35.01 ± 5.71%.

Turning to `COc1cc(/C=N/NC(=O)c2cccc(-n3ccc(=O)c(O)c3C)c2)ccc1O` [Compound 6b, (E)-3-(3-Hydroxy-2-methyl-4-oxopyridin-1(4H)-yl)-N'-(4-hydroxy-3-methoxybenzylidene)benzohydrazide], the type of inhibition entry on tyrosinase enzyme is given as “competitive inhibitor”. Besides, in test [1], the “Inhibition% ± SEM” value was 84.64 ± 2.68%.

On to `Cc1c(O)c(=O)ccn1-c1cccc(C(=O)N/N=C/c2cc(Cl)ccc2[N+](=O)[O-])c1` [Compound 6i, (E)-N'-(5-chloro-2-nitrobenzylidene)-3-(3-hydroxy-2-methyl-4-oxopyridin-1(4H)-yl)benzohydrazide], for which, in test [1], the midpoint of the response, the EC50, lay at 174 µM and the “Inhibition% ± SEM” value is recorded as 67.65 ± 0.85%.

For `Cc1c(O)c(=O)ccn1-c1cccc(C(=O)N/N=C/c2ccc(O)c(O)c2)c1` [Compound 6a, (E)-N'-(3,4-dihydroxybenzylidene)-3-(3-hydroxy-2-methyl-4-oxopyridin-1(4H)-yl) benzohydrazide], in test [1], the “Inhibition% ± SEM” value is 90.06 ± 3.75%.

The record behind these values is publication PMC11336475 (Heliyon, 2024).
